pKi: −log10 of the molar value.
Legend:
Sigma 2 receptor = experiment: Displacement of [3H]ditolylguanidine from sigma 2 receptor in Sprague-Dawley rat liver membrane; type: cell membranes
[1] = target: Kappa-type opioid receptor (Cavia porcellus, UniProt P41144); experiment: Displacement of [3H]U-69593 from kappa opioid receptor in guinea pig brain membrane; type: cell membranes
[2] = target: Sigma non-opioid intracellular receptor 1 (Cavia porcellus, UniProt Q60492); experiment: Displacement of [3H](+)-pentazocine from sigma 1 receptor in guinea pig brain membrane; type: cell membranes
Chain of Sigma non-opioid intracellular receptor 1 (Q60492 whole entry): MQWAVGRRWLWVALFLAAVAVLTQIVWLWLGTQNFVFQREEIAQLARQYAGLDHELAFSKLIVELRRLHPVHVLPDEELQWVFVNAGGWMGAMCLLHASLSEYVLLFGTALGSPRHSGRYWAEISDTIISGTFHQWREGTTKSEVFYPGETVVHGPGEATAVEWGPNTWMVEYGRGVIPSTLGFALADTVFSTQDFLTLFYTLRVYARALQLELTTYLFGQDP

[3] = target: Mu-type opioid receptor (Cavia porcellus) (UniProt P97266); experiment: Displacement of [3H]DAMGO from mu opioid receptor in guinea pig brain membrane at 10 uM; type: cell membranes
Chain of Mu-type opioid receptor (Cavia porcellus) (P97266 whole entry): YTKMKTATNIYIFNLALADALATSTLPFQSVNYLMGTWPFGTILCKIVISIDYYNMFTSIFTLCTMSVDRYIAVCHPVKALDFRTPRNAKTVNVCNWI
Summary of the method: (§1)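 Single-point screen: percent inhibition of radioligand binding to guinea pig brain membranes with test compound at 10 µM.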

Cavia porcellus = species: Cavia porcellus; experiment: Displacement of [3H]MK-801 from NMDA receptor in guinea pig brain membrane at 10 uM; type: cell membranes; summary of the method: as §1
[4] = Displacement of [3H]MK-801 from NMDA receptor in guinea pig brain membrane; type: cell membranes, Cavia porcellus
Mu-type opioid receptor = Mu-type opioid receptor (Cavia porcellus, UniProt P97266); experiment: Displacement of [3H]DAMGO from mu opioid receptor in guinea pig brain membrane; type: cell membranes
Chain of Mu-type opioid receptor (P97266 whole entry): as above

[5] = target: Kappa-type opioid receptor (Cavia porcellus) (UniProt P41144); experiment: Displacement of [3H]U-69593 from kappa opioid receptor in guinea pig brain membrane at 10 uM; type: cell membranes
Chain of Kappa-type opioid receptor (Cavia porcellus) (P41144 whole entry): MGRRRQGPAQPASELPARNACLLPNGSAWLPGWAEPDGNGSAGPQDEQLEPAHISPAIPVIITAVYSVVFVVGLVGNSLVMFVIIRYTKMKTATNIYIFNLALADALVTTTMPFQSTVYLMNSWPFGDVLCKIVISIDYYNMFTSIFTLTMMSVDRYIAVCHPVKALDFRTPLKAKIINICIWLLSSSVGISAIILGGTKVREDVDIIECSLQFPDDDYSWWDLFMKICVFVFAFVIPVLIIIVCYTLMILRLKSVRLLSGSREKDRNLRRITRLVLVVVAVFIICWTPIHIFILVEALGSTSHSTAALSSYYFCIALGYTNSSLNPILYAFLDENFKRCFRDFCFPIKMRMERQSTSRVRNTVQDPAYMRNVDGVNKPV
Summary of the method: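 Single-concentration test reported as percent inhibition of [3H]-U-69593 binding to guinea pig brain membranes. All experiments run in triplicate. Glass fibre filters presoaked 2 h at 4 °C in 0.5% polyethylenimine, then harvested by filtration. Bound radioactivity counted by liquid scintillation at 66% counting efficiency.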

[6] = target: Sigma non-opioid intracellular receptor 1 (Cavia porcellus) (UniProt Q60492); experiment: Selectivity for guinea pig sigma 1 receptor over rat sigma 2 receptor
Chain of Sigma non-opioid intracellular receptor 1 (Cavia porcellus) (Q60492 whole entry): as the sequence (Q60492 whole entry) above

Chain of Kappa-type opioid receptor (P41144 whole entry): as the sequence (P41144 whole entry) above

Row | Structure (SMILES) | pKi (Sigma 2 receptor) | pKi [1] | pKi [2] | inhibition [3] | inhibition (Cavia porcellus) | pKi [4] | pKi (Mu-type opioid receptor) | inhibition [5] | Selectivity ratio [6]
1 | CN1C[C@@H]2CC[C@@H](OCc3ccccc3)[C@H]1CN2Cc1ccccc1 | 7.52 | 6.23 | 7.79 | 70.4% | 0% |  |  |  | 
2 | c1ccc(C2(N3CCCCC3)CCCCC2)cc1 [PHENCYCLIDINE] |  |  |  |  |  | 7.55 |  |  | 
3 | O[C@@H]1CCC2CN(CCc3ccccc3)C1CN2Cc1ccccc1 (some centres undefined) | 6.46 | 5.61 | 7.48 |  | 21.9% |  | 5.30 |  | 
4 | CN1CC2CCC(O)C1CN2Cc1ccccc1 (single isomer, unassigned; form 2) [listing 1 of 2 here] | 5.38 |  | 5.62 |  |  |  |  |  | 
5 | CN1CC2CCC(O)C1CN2Cc1ccccc1 (single isomer, unassigned; form 2) [listing 2 of 2 here] |  |  |  | 8.5% | 21% |  |  | 12.6% | 
6 | OC1CCC2CN(CCc3ccccc3)C1CN2Cc1ccccc1 (single isomer, unassigned) | 6.23 | 5.89 | 7.53 |  | 20.6% |  | 5.39 |  | 
7 | c1ccc(CCN2CC3CCC(OCc4ccccc4)C2CN3Cc2ccccc2)cc1 (centres undefined) | 6.20 | 5.65 | 6.76 | 34.8% | 16.4% |  |  |  | 
8 | CO[C@@H]1CC[C@H]2CN(C)[C@@H]1CN2Cc1ccccc1 | 6.49 | 5.44 | 5.87 | 21.5% | 8.7% |  |  |  | 
9 | CCCCN1CC2CCC(O)C1CN2Cc1ccccc1 (centres undefined) | 6.35 | 5.80 | 7.63 | 37.9% | 52.3% |  |  |  | 
10 | CN1CC2CCC(O)C1CN2Cc1ccccc1 (single isomer, unassigned; form 1) [listing 1 of 2 here] |  |  |  | 4.7% | 13.7% |  |  | 13.2% | 
11 | CN[C@]1(c2ccccc2Cl)CCCCC1=O [ESKETAMINE] |  |  |  |  |  | 6.97 |  |  | 
12 | CN1CC2CCC(O)C1CN2Cc1ccccc1 (single isomer, unassigned; form 1) [listing 2 of 2 here] | 5.54 |  | 5.30 |  |  |  |  |  | 
13 | COC1CCC2CN(CCc3ccccc3)C1CN2Cc1ccccc1 (centres undefined) | 6.53 | 5.30 | 7.12 | 68.6% | 50.5% |  |  |  | 
14 | COC1(OC)CC[C@H]2CN(C)[C@@H]1CN2Cc1ccccc1 | 5.74 | < 5.00 | 5.46 | 27.6% | 44.3% |  |  |  | 
15 | CCCCN1CC2CCC(OC)C1CN2Cc1ccccc1 (centres undefined) | 6.66 | 6.80 | 7.88 | 37.4% | 55.5% |  |  |  | 16
16 | CCCCN1CC2CCC(OCc3ccccc3)C1CN2Cc1ccccc1 (centres undefined) | 6.09 | 5.95 | 7.40 |  | 21.5% |  | 5.48 |  | 21

From ChEMBL document CHEMBL1147988, “Synthesis of bridged piperazines with sigma receptor affinity” (Eur J Med Chem, 2007)
